This is an account of results in ChEMBL document CHEMBL4513216, “Probing the Open Global Health Chemical Diversity Library for Multistage-Active Starting Points for Next-Generation Antimalarials” (ACS Infect Dis, 2020).

A short description of the data set: Toxicity liver stage against HepG2, at 10uM. The class given is cell-based. Also noted: test concentration 10 uM, cell line HepG2-A16-CD81EGFP. The note with it: human, HepG2-A16-CD81EGFP cells; read-out: INHIBITION
The essentials:
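Uninfected HepG2-A16-CD81EGFP cells, 3 × 10^3 per well, 1536-well, plated on prespotted compound at 10 μM final, parasite-free screening media added to match infected plates; puromycin 10 μM positive, DMSO 0.5% negative; run in parallel with 48 h PbLuc assay at 37 °C, 5% CO2; viability by CellTiter-Glo luminescence, normalized to controls.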
Consider `COc1cc2cc(C(=O)O)n(C)c2c(OC)c1OC`, for which the cytotoxicity at 10 µM is 12.8%.
With `CCN(C1CCS(=O)(=O)C1)S(=O)(=O)c1cccc2cc(C)cnc12` (configuration not stated) the figure was -11%.
Consider `Cc1nc(Oc2ccccc2F)sc1C(=O)O`, for which the cytotoxicity at 10 µM was -11.2%.
On to `Cc1nc2oc(C(=O)N3CCOCC3)c(N)c2c2c1CCCC2`, for which the cytotoxicity at 10 µM was -2.8%.
`CC1CCN(C(=O)c2cn(-c3cc(N4CCOCC4)ncn3)cn2)CC1`: the cytotoxicity at 10 µM was 1.75%.
In the case of `Cn1cc(S(=O)(=O)NCC2CCN(C(=O)c3ccoc3)CC2)cn1`, the cytotoxicity at 10 µM is -3.82%.
Consider `O=C1[C@H]2CN(C(=O)[C@H]3CCCO3)C[C@H]2CN1CC1CC1`, for which the cytotoxicity at 10 µM was -6.66%.
The result for `Cc1nc(N2CCCC2)nc2c1CN(C(=O)NC(C)C)CC2` reads 2.94%; that for `O=C(CCc1nc2cccnc2[nH]1)NCc1ccc2c(c1)OCO2`, 0.356%; that for `C[C@H]1C(=O)NC[C@H]2CN(Cc3ccccc3)C[C@H]21`, 1.47%.
In the case of `CCn1c(NCc2cccnc2)nc2c(C)nn(C)c2c1=O`, the cytotoxicity at 10 µM is 5.17%.
With `Cc1ncc2c(n1)CCCC2NC(=O)c1ccc(Cn2cccn2)cc1` (configuration not stated) the figure was -7.55%; with `CNc1cccc(C2CCN(C(C)=O)CC2)n1`, 7.49%.
Take `Cn1ncc(Cl)c1C(=O)N1CCC(c2nnsc2S(C)(=O)=O)CC1`: the cytotoxicity at 10 µM was -4.7%.
Consider `CN(C)S(=O)(=O)N1CCC(c2n[nH]cc2-c2ccnc(N)c2)C1` (configuration not stated), for which the cytotoxicity at 10 µM stood at 8.81%.
With `Cc1ncc(C(=O)N2CCCC2(C)C(=O)N2CCOCC2)c(C)n1` (configuration not stated) the figure was -0.681%.
Consider `CC(=O)N1CCOC(c2c(C(=O)O)sc3ccccc23)C1` (configuration not stated), for which the cytotoxicity at 10 µM turned out to be 5.76%.
For the compound `Cc1c[nH]nc1C1CCN(C(=O)Cn2cccn2)C1` (configuration not stated), the cytotoxicity at 10 µM came out at 3.09%.
Consider `CCc1ccccc1Nc1noc2c1CN(C(=O)C1CCCO1)CC2` (configuration not stated), for which the cytotoxicity at 10 µM was -9.9%.
For `CN1CCN(C(=O)C2CCN(c3cccnn3)CC2)CC1`, the cytotoxicity at 10 µM is -0.353%.
In the case of `CNc1cccc(C2CCN(C(=O)c3cccnc3)CC2)n1`, the cytotoxicity at 10 µM was -7.27%.
For `CO[C@H]1CN(Cc2cc(F)ccc2F)CC[C@@]12CCCO2`, the cytotoxicity at 10 µM is -8.49%.
As to `O=C1NCc2ccccc2CC12CCN(Cc1c(F)cccc1Cl)C2` (configuration not stated), the cytotoxicity at 10 µM was determined as 11.2%.
With `CC(=O)c1sc(Nc2ccc(Cl)cn2)nc1C`, the cytotoxicity at 10 µM was found to be 41.9%.
In the case of `COc1ccccc1C1(CNc2cn[nH]c(=O)c2Cl)CCOCC1`, the cytotoxicity at 10 µM amounted to 0.152%.
Take `CN(C)S(=O)(=O)N1CCC(C(O)c2ccc(Cl)cc2)CC1` (configuration not stated): the cytotoxicity at 10 µM was -21.4%.
With `O=C(Cc1ccon1)Nc1cncc(Br)c1O`, the cytotoxicity at 10 µM was determined as 7.06%.
For the compound `CC(C)C(=O)NCc1cc(Br)ccc1F`, the cytotoxicity at 10 µM was -3.98%.
As for `O=C(Nc1cc(C(F)(F)F)c[nH]c1=O)C1CCCO1` (configuration not stated), the cytotoxicity at 10 µM was -0.37%.
For the compound `CCS(=O)(=O)NCC(=O)NC1(C)CCc2ccccc2C1` (configuration not stated), the cytotoxicity at 10 µM stood at 2.22%.
For `O=C(CN(Cc1cccc(F)c1)CC1CCCO1)N1CCCC1` (configuration not stated), the cytotoxicity at 10 µM was -7.29%.
Consider `COc1ccc(C(=O)Cn2cnnc2[S+](C)[O-])cc1Cl` (configuration not stated), for which the cytotoxicity at 10 µM is -8.17%.
Regarding `COc1ncccc1NC(=O)N1CCC(C(=O)NC(C)C)CC1`, the cytotoxicity at 10 µM was -3.68%.
The result for `CC(C)n1cc(CN2CCCN(C(=O)c3ccoc3)CC2)cn1` reads -3.44%; that for `Cc1cc(C)c(S(N)(=O)=O)cc1C(=O)NCC1Cc2ccccc2O1` (configuration not stated), -4.53%.
For the compound `Cc1ccc(F)c2c1N(C(=O)c1cn(CC(=O)N(C)C)nn1)CCC2`, the cytotoxicity at 10 µM is -9.17%.
In the case of `CCS(=O)(=O)NCCNC(=O)N(Cc1ccc(C)o1)C(C)C`, the cytotoxicity at 10 µM was determined as 1.84%.
Consider `CN(C)c1cccc(C(=O)N2CCn3c(nnc3-c3ccccc3)C2)c1`, for which the cytotoxicity at 10 µM was -0.375%.
In the case of `Cc1c(Br)cccc1CNC1(CCO)CCOCC1`, the cytotoxicity at 10 µM was -10.7%.
With `Cn1cc(C(=O)Nc2cccc(CCN3CCCC3)c2)ccc1=O` the figure was 7.76%; with `CC(C)N1CCN(C(=O)c2ccccc2NCc2cccnc2)CC1`, -19.4%.
In the case of `Cc1ccccc1N(CC(=O)NCCc1nnc2n1CCC2)S(C)(=O)=O`, the cytotoxicity at 10 µM was -0.69%.
Consider `CC(C)c1nnc(NCCS(C)(=O)=O)s1`, for which the cytotoxicity at 10 µM was -1%.
Take `CCc1nnc(Sc2nn3cc(C)nc3s2)n1C`: the cytotoxicity at 10 µM is -3.64%.
With `Cc1nc(S(=O)(=O)N2CCC3(CCCCC3)C2)cn1C` the figure was -4.2%; with `CC(=O)N1CCN(C(=O)NCCCN(C(C)C)S(C)(=O)=O)CC1`, -14%; with `COC(=O)CN(Cc1ccccc1C)C(=O)CCNC(=O)C(C)(C)C`, 12.9%.
The result for `Cc1cc(C(=O)N2CCS(=O)(=O)CC2)c(C)o1` reads -16.8%; that for `O=C(NCCCNCC1CNc2ccnn2C1)c1ccccc1` (configuration not stated), -1.48%; that for `Cc1nc(Cn2c3c(ccc2=O)CC(NC(N)=O)CC3)cs1` (configuration not stated), 9.79%.
For the compound `CC(=O)c1ccccc1-c1cc(C(=O)O)cc(S(=O)(=O)NC(C)C)c1`, the cytotoxicity at 10 µM came to 0.476%.
Turning to `Cc1nc(-c2ccncc2)ncc1C(C)NC(=O)C1=NN(C)C(=O)CC1` (configuration not stated), the cytotoxicity at 10 µM was -0.205%.
Regarding `Cc1cc(C[C@@H]2COC[C@@H]2NC(=O)CCN2Cc3ccccc3C2)on1`, the cytotoxicity at 10 µM worked out at 3.86%.
On to `CNC(=O)c1ccnc(CC2COc3c(cccc3OC)C2)c1` (configuration not stated), for which the cytotoxicity at 10 µM stood at 3.77%.
Take `Cc1cc(N2C[C@H](C3CC3)[C@@H](N)C2)nc(N2CCCCC2)n1`: the cytotoxicity at 10 µM was -15.6%.
In the case of `CC(=O)NCCNC(=O)C1(Oc2cccnc2C)CCNCC1`, the cytotoxicity at 10 µM stood at 3.24%.
Take `COCC(=O)N1CCCC1c1ccc(C(=O)NCc2ccccc2Cl)s1` (configuration not stated): the cytotoxicity at 10 µM was -0.909%.
In the case of `CCN1CC2(CCC1=O)CCN(Cc1cccc(OC(F)F)c1)CC2`, the cytotoxicity at 10 µM is -16.5%.
The result for `O=C(CCN1CCCCO1)N1CCC(CO)(Cc2ccccc2)CC1` reads 7.26%.
Turning to `c1ccc2c(c1)cnn2CCCNC1CCOC2(CCOCC2)C1` (configuration not stated), the cytotoxicity at 10 µM is -7.35%.
Take `CCN1CCN(C(=O)c2[nH]c3ccccc3c2Cl)[C@H]2CS(=O)(=O)C[C@H]21`: the cytotoxicity at 10 µM is -5.41%.
Regarding `COC(=O)c1ccc(OC)c(OC23CCCN(CC2)C3)c1` (configuration not stated), the cytotoxicity at 10 µM was -13.9%.
In the case of `O=C(NC1CCC1)c1cccc(S(=O)(=O)NCc2nc(C3CC3)no2)c1`, the cytotoxicity at 10 µM was -0.0264%.
With `COc1ccc(N2CCN(Cc3noc(CC(C)C)n3)C(C)C2=O)cc1` (configuration not stated) the figure was 4.11%.
Consider `O=C(NCC1CCS(=O)(=O)C1)c1ccc2cccc(Cl)c2n1` (configuration not stated), for which the cytotoxicity at 10 µM was -10.1%.
The result for `O=C1CC2(CCCC2)CC(=O)N1Cc1nc2ncccn2n1` reads 2.49%; that for `COC(=O)c1cc2c(=O)[nH]c(=O)n(CCc3ccccc3)c2nc1C`, -4.74%.
For `CSCCC1c2nc[nH]c2CCN1Cc1ccnc2ccccc12` (configuration not stated), the cytotoxicity at 10 µM turned out to be 13.2%.
On to `Cn1ncc(NC(=O)c2noc3c2CCCC3)c1C(=O)N1CCCCC1`, for which the cytotoxicity at 10 µM was -13.4%.
With `COc1ccccc1CNC(=O)C[S+]([O-])Cc1cc(C)on1` (configuration not stated), the cytotoxicity at 10 µM was -4.92%.
As for `Cc1cnn(CC2CCCN2C(=O)c2c(C)noc2C(C)C)c1` (configuration not stated), the cytotoxicity at 10 µM was -0.502%.
With `Clc1cc(CN2CCCCC2Cn2cncn2)c2ncccc2c1` (configuration not stated) the figure was -12.9%; with `Cn1ncc2c(N3CCCN(C(=O)c4ccsc4)CC3)ncnc21`, -10.6%.
The result for `Cc1nnc(CN(Cc2ccc3c(c2)OCO3)C2CCCCC2)o1` reads -6.14%; that for `Cc1ccc(CNC(=O)Cn2nc(-c3ccc(F)cc3)oc2=O)cc1F`, -5.86%; that for `Cc1cc(C)n(CC2CCCN2C(=O)CCNc2ncccn2)n1` (configuration not stated), -2.31%.
The result for `CCc1noc(CNCCn2cc(C)cn2)n1` reads -2.54%; that for `CCC(O)CN1CCN(C(=O)c2ccc3c(c2)COC3)CC1` (configuration not stated), -6.58%.
Turning to `CC(Cn1ccnc1)NC(=O)NCc1ccc2c(c1)OCCO2` (configuration not stated), the cytotoxicity at 10 µM is -18.6%.
For `CS(=O)(=O)c1cccc(C(N)c2ccc(F)cc2)c1` (configuration not stated), the cytotoxicity at 10 µM was -19.9%.
Turning to `c1cncc(-c2noc(CN3CCCC3Cn3cccn3)n2)c1` (configuration not stated), the cytotoxicity at 10 µM was -4.74%.
In the case of `Cc1cnn(CC2CCCN2C(=O)Cc2cccs2)c1` (configuration not stated), the cytotoxicity at 10 µM is -0.704%.
The result for `Cc1ccc(C(=O)N2CCN(C(=O)Cc3ccccn3)CC2)c(C)c1` reads -4.74%; that for `CC(NC(=O)NCCCN(C)S(C)(=O)=O)c1cccnc1` (configuration not stated), -12.5%.
Take `Cc1ccc(CNC(=O)CCNS(C)(=O)=O)cc1`: the cytotoxicity at 10 µM is -5.07%.
As to `O=C(c1cnc(-c2ccccn2)s1)N1CCCC1Cn1cccn1` (configuration not stated), the cytotoxicity at 10 µM is -5%.
Regarding `COc1ccnc(N2CCN(C(=O)c3ccc(Cl)o3)CC2)n1`, the cytotoxicity at 10 µM was -19.2%.
Turning to `O=C(Cc1cccc2ccccc12)N1CCC(Nc2cccnn2)CC1`, the cytotoxicity at 10 µM was -17.1%.
`CC(C)N1CCCCC1c1nc(N(C)C)ncc1I` (configuration not stated): the cytotoxicity at 10 µM was -3%.
With `CN(C)CCCN(Cc1cnn(C)c1)Cc1ccco1`, the cytotoxicity at 10 µM turned out to be 2.36%.
The result for `Cc1cnc(N2CCC3(CCN(CC4CCCC4)C3=O)CC2)nc1` reads -6.54%; that for `c1cncc(COCc2nnn3c2CN(Cc2ccsc2)CC3)c1`, 6.4%.
For `CCN1C[C@@H]2CN(Cc3cccs3)C[C@@H]2C1=O`, the cytotoxicity at 10 µM is -3.19%.
The result for `Cc1cccc(CN2C(=O)CO[C@@H]3CN(CCO)C[C@H]32)c1` reads -14.1%; that for `O=C([C@@H]1COC[C@H]2CN(C3CCOCC3)C[C@H]21)N1CCCO1`, -3.2%.
With `Cc1nc(=O)c(CC(=O)N2C[C@H]3CC[C@@H](C2)N(CC2CCC2)C3)c[nH]1`, the cytotoxicity at 10 µM was 1.43%.
As to `CCC(C)NS(=O)(=O)c1ccc(C=Cc2onc(C)c2NC(C)=O)cc1` (configuration not stated), the cytotoxicity at 10 µM was -10.7%.
